Fewer inactive variants are shown than the library holds.
B1: tRNA (parent)
chain: GUUCCGUUGGCGUAAUGGUAACGCGUCUCCCUCCUAAGGAGAAGACUGCGGGUUCGAGUCCCGUACGGAACG

Variants of: B1
Assay: yeast fitness relative to wild type (ratio to wild type); higher = fitter; tRNA-Arg(CCU), competitive growth, 37 C, YPD
Procedure, shortened: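 Genotype frequency changes were the basis for Darwinian fitness relative to wild type. The frequencies came from 100-nucleotide paired-end sequencing of gene amplicons from the start population and each end population of pooled yeast strains with tRNA-Arg(CCU) gene variants at the native locus. Competition ran in YPD at 37°C for 24 hours in six replicates, genotypes needed ≥ 100 starting reads, and estimates < 0.5 were set to 0.5.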

| Variant | yeast fitness |
| --- | --- |
| GUUCCGUUGGCGUAAUGGUAACGCGUCUCCCUCCUAAGGAGAAGACUGGCGGUUCGAGUCCCGUUCGGAACG [C49G G50C A65U] | 0.544 |
| GUUCCGUUGGCGUAAUGGUAACGCGUCUCCCUCCUAAGGAGAAGACUGGGGGUUCGAGUCCCGUACGGUACG [C49G A69U] | 0.955 |
| GUUCCGUUGGCGUAAUGGUAACGCGUCUCCCUCCUAAGGAGAAGACUGGGGGUUCGAGUCCCGUACGGCACG [C49G A69C] | 0.766 |
| GUUCCGUUGGCGUAAUGGUAACGCGUCUCCCUCCUAAGGAGAAGACUGUGGGUUCGAGUACCGUACGGAGCG [C49U C60A A70G] | 0.546 |
| GUUCCGUUGGCGUAAUGGUAACGCGUCUCCCUCCUAAGGAGAAGACUGAGGGUUCGAGUCCUGUACGGAACG [C49A C62U] | 0.717 |
| GUUCCGUUGGCGUAAUGGUAACGCGUCUCCCUCCUAAGGAGAAGACUGGGGGUUCCAGUCCCGUACGGACCG [C49G G56C A70C] | ≤ 0.5 |
| GUUCCGUUGGCGUAAUGGUAACGCGUCUCCCUCCUAAGGAGAAGACUGGGGGUUCGAGUUCCGUACGGAACG [C49G C60U] | 0.692 |
| GUUCCGUUGGCGUAAUGGUAACGCGUCUCCCUCCUAAGGAGAAGACUGGGGGUUCGAGUCCAGUACGGAACG [C49G C62A] | 0.845 |
| GUUCCGUUGGCGUAAUGGUAACGCGUCUCCCUCCUAAGGAGAAGACUGAGGGCUCGAGUCCGGUACGGAACG [C49A U53C C62G] | 0.598 |
| GUUCCGUUGGCGUAAUGGUAACGCGUCUCCCUCCUAAGGAGAAGACUGAGGGUUCGAGUCCUGUAUGGAACG [C49A C62U C66U] | 0.585 |
| GUUCCGUUGGCGUAAUGGUAACGCGUCUCCCUCCUAAGGAGAAGACUGUGGGUUCGAGUCCCGUACGGAGCG [C49U A70G] | 1.07 |
| GUUCCGUUGGCGUAAUGGUAACGCGUCUCCCUCCUAAGGAGAAGACUGGGGGUUGGAGUCGCGUACGGAACG [C49G C55G C61G] | 0.558 |
| GUUCCGUUGGCGUAAUGGUAACGCGUCUCCCUCCUAAGGAGAAGACUGUGGGUUUGAGUCACGUACGGAACG [C49U C55U C61A] | ≤ 0.5 |
| GUUCCGUUGGCGUAAUGGUAACGCGUCUCCCUCCUAAGGAGAAGACUGGGGGUUCCAGUCCCGUACGGAACG [C49G G56C] | 0.641 |
| GUUCCGUUGGCGUAAUGGUAACGCGUCUCCCUCCUAAGGAGAAGACUCCGGGCUCGAGUCCCGUACGGAACG [G48C U53C] | 0.694 |
| GUUCCGUUGGCGUAAUGGUAACGCGUCUCCCUCCUAAGGAGAAGACUCCGGGGUCGAGUCCCGUACGGAACG [G48C U53G] | 0.635 |
| GUUCCGUUGGCGUAAUGGUAACGCGUCUCCCUCCUAAGGAGAAGACUGUGGGUUCGAGUCACGUACGGAACG [C49U C61A] | 0.57 |
| GUUCCGUUGGCGUAAUGGUAACGCGUCUCCCUCCUAAGGAGAAGACUGGGGGUUCGAAUCCCGUAGGGAACG [C49G G58A C66G] | 0.564 |
| GUUCCGUUGGCGUAAUGGUAACGCGUCUCCCUCCUAAGGAGAAGACUGUGGGUUCGUGCCCCGUACGGAACG [C49U A57U U59C] | 0.536 |

| Variant | yeast fitness |
| --- | --- |
| GUUCCGUUGGCGUAAUGGUAACGCGUCUCCCUCCUAAGGAGAAGACUGUGGGUUCGUGUCCCGUACGGAACG [C49U A57U] | 0.632 |
| GUUCCGUUGGCGUAAUGGUAACGCGUCUCCCUCCUAAGGAGAAGACUGGGGGUUCGAGUCCCCUACGUAACG [C49G G63C G68U] | 0.522 |
| GUUCCGUUGGCGUAAUGGUAACGCGUCUCCCUCCUAAGGAGAAGACUGAGGGUUCGCGUCCCGUACGGUACG [C49A A57C A69U] | 0.528 |
| GUUCCGUUGGCGUAAUGGUAACGCGUCUCCCUCCUAAGGAGAAGACUGAGGGUUCGCGUCCCGUACGGCACG [C49A A57C A69C] | ≤ 0.5 |
| GUUCCGUUGGCGUAAUGGUAACGCGUCUCCCUCCUAAGGAGAAGACUGGGGGUUCGAGUCCCGGGCGGAUCG [C49G U64G A65G A70U] | 0.683 |
| GUUCCGUUGGCGUAAUGGUAACGCGUCUCCCUCCUAAGGAGAAGACUCCGGGUUCGAGGCCCGUACGGAACG [G48C U59G] | 0.722 |
| GUUCCGUUGGCGUAAUGGUAACGCGUCUCCCUCCUAAGGAGAAGACUCCGGGUUCGAGCCCCGUACGGAACG [G48C U59C] | 0.929 |
| GUUCCGUUGGCGUAAUGGUAACGCGUCUCCCUCCUAAGGAGAAGACUGUGGGUUUGAGUCCCGUACGGCACG [C49U C55U A69C] | 0.665 |
| GUUCCGUUGGCGUAAUGGUAACGCGUCUCCCUCCUAAGGAGAAGACUGGGGGUUCAAGUCCCGUACGGCACG [C49G G56A A69C] | 0.73 |
| GUUCCGUUGGCGUAAUGGUAACGCGUCUCCCUCCUAAGGAGAAGACUGGGGGAUCGAGUCCCGUAUGGAACG [C49G U53A C66U] | ≤ 0.5 |
| GUUCCGUUGGCGUAAUGGUAACGCGUCUCCCUCCUAAGGAGAAGACUGUGGGUUCGAGUCGCGUACGGCACG [C49U C61G A69C] | 0.559 |
| GUUCCGUUGGCGUAAUGGUAACGCGUCUCCCUCCUAAGGAGAAGACUGAGGAUUCGAGUCUCGUACGGAACG [C49A G52A C61U] | ≤ 0.5 |
| GUUCCGUUGGCGUAAUGGUAACGCGUCUCCCUCCUAAGGAGAAGACUGUGGGUUAGAGUACCGUACGGAACG [C49U C55A C60A] | ≤ 0.5 |
| GUUCCGUUGGCGUAAUGGUAACGCGUCUCCCUCCUAAGGAGAAGACUGGGGGCUCGAGUCCCGUACGGAACG [C49G U53C] | 0.723 |
| GUUCCGUUGGCGUAAUGGUAACGCGUCUCCCUCCUAAGGAGAAGACUGUGGGUUUGAGUCCCGUACGGAACG [C49U C55U] | 0.649 |
| GUUCCGUUGGCGUAAUGGUAACGCGUCUCCCUCCUAAGGAGAAGACUGUGGGUUAGAGUCCCGUACGGAACG [C49U C55A] | 0.557 |
| GUUCCGUUGGCGUAAUGGUAACGCGUCUCCCUCCUAAGGAGAAGACUGGGGGAUCGAGUCCCGUACGGAGCG [C49G U53A A70G] | ≤ 0.5 |
| GUUCCGUUGGCGUAAUGGUAACGCGUCUCCCUCCUAAGGAGAAGACUGAGGGUUCGAGACCCGUACGGAACG [C49A U59A] | 0.681 |
